Data on nine compounds can be found in publication PMC4618637 (Pharmacology Research & Perspectives, 2015).

Where two headings read alike, the source gives them in different places.

Series [1] is classed as in vivo. The note with it: human ileal effluent 4 h after 5 g TU-100 oral. A digest of the protocol:
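Subjects were 10 ileostomy patients (2 male, 8 female), with stoma made at least 2 weeks prior and normal small intestine by enteroscopy. Those given kampo medicine within 4 weeks were excluded. A new bag was fitted, then 5 g TU-100 drug product (0.42 g drug substance) was taken, followed by an unrestricted breakfast. Effluent was collected at 4 h and frozen at −80°C. Liquid–liquid extraction used pH 5.0 ammonium acetate/PEG, methanol and internal standard, with or without β-glucuronidase (final 0.1 U/μL, 37°C), before LC-MS/MS. Results were expressed as % of ingested amount.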

The format of series [2] is in vivo, rat. Particulars: for Effect of β-glucuronidase treatment on blood concentrations: rat blood, data not shown. A digest of the protocol:
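Male Sprague Dawley rats (7 weeks, 274.2–317.7 g) were fasted 16 h and had jugular vein catheters placed 2 days earlier. Single oral TU-100 drug substance was given at 0.3 g/kg with 2.4 g/kg maltose (n = 5), or 0.9 g/kg with 7.2 g/kg maltose for 6G/6S. Plasma was taken at 0.083–24 h and analysed by LC-MS/MS after acetonitrile/methanol precipitation with internal standard. Cmax observed; AUC0–last; t1/2 = ln2/ke.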

Series [3] can be described thus: Portal blood pharmacokinetics of TU-100 ingredients after single oral TU-100. The class given is in vivo, rat. A digest of the protocol:
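Purchased male Sprague Dawley rats with hepatic portal vein catheters were fasted 16 h. They received oral TU-100 drug substance at 0.3 g/kg plus 2.4 g/kg maltose (n = 5). Portal plasma was sampled at 0.083, 0.25, 0.5, 1, 2, 4, 8 and 24 h and stored at −80°C. Samples were protein-precipitated with internal standard, optionally treated with β-glucuronidase (final 0.1 U/μL, pH 6.0, 37°C), then run on LC-MS/MS. Cmax and tmax were observed; AUC0–last was taken to the last detected time; values mean ± SD.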

Series [4] in a line: Recovery of TU-100 ingredients in small intestinal luminal contents. The class given is in vivo, rat. The note with it: for Effect of β-glucuronidase treatment on luminal amounts: rat small intestinal contents. A digest of the protocol:
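Fasted male Sprague Dawley rats (n = 3 per time) were killed 0.083–4 h after oral TU-100 with maltose. The small intestine was ligated into quarters (sites 1–4, oral to anal), and contents were collected with cold water to 10 mL and stored at −80°C. Aliquots, with or without β-glucuronidase (final 0.1 U/μL, pH 6.0, 37°C), were mixed with HBSS/30% acetonitrile and internal standard, then analysed by LC-MS/MS. Amount per site was expressed as % of dosed ingredient; mean ± SD.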

The conditions of series [5]: isotope-labeled 6S administered orally; ref Asami et al. [2010]; cited from earlier work.
[6] abbreviates: male, Sprague Dawley, rat, plasma from peripheral blood, po, 0.9 g/kg.
Where [7] appears, read: male, Sprague Dawley, rat, plasma from portal blood, po, 0.3 g/kg.
[8] abbreviates: rat peripheral blood, oral TU-100 0.3 g/kg, untreated, mean ± SD, n = 5.
Where [9] appears, read: all sites, all rats, all time points, data not shown.
The mark [10] stands for this setting: male, Sprague Dawley, rat, plasma from peripheral blood, po, 0.3 g/kg.
The mark [11] stands for this setting: site 3 and 4, at 30 min and 1 h (Fig. 2).
The mark [12] stands for this setting: site 4, at 2 h and 4 h (Fig. 2).

Regarding `CCCCC[C@H](O)CC(=O)CCc1ccc(O)c(OC)c1` [6G, [6]-gingerol], in series [1] (β-glucuronidase treatment −), the “% of ingested TU-100, Median” value is “B.L.Q”. Also, in series [2] (setting [6]), the AUC amounted to 0.974 ± 0.839 ng·h/mL, the AUC(0-t) worked out at 0.974 ± 0.839 ng·h/mL, the highest level (Cmax) was 0.676 ± 0.479 ng/mL and the Tmax is 0.466 ± 0.857 h. In series [3] (setting [7]), the AUC amounted to 59.7 ± 40.4 ng·h/mL, the AUC(0-t) is 59.7 ± 40.4 ng·h/mL, the maximum concentration (Cmax) turned out to be 38.3 ± 31.8 ng/mL and the time to peak (Tmax) is 1.31 ± 1.8 h. Besides, in series [3] (setting [7]), the half-life is 107 min. For the same compound, the “Peak concentration of 6G and its conjugates relative to that of HAS” value in series [3] (rat portal blood) is listed as “about one-fifth”. The “6G in luminal contents as % of the ingested amount” value in series [4] (all sites, at 30 min (Fig. 3)) is “below 2%”. Besides, the “Unconjugated 6G in luminal contents as % of the ingested amount” value in series [4] (sites 3 and/or 4, after 1 h (Fig. 3)) is reported as 2–3%.
With `CCCCC/C=C/C(=O)CCc1ccc(O)c(OC)c1` [6S, [6]-shogaol], in series [1] (β-glucuronidase treatment +), the “% of ingested TU-100, Max” value was determined as 0.8% and the “% of ingested TU-100, Median” value is 0.4%. Besides, the “% of ingested TU-100, Median” value in series [1] (β-glucuronidase treatment −) is given as “B.L.Q”. For the same compound, in series [3] (rat portal blood), the “Portal blood levels of 6S and its conjugates relative to 6G/6G conjugates” value was “approximately one tenth”. Further, in series [3] (rat portal blood after oral TU-100), the “Concentrations of 6S and its conjugates in the portal blood” value is “below 20 ng/mL”. The “Presence of 6S and its conjugates in luminal contents” value in series [4] (all sites, all rats, all time points (Fig. 3)) is on record as “virtually absent”. Besides, the “Isotope labels recovered in the urine” value in series [5] was “about 90%”.
`CCCCCCCCC[C@H](O)CC(=O)CCc1ccc(O)c(OC)c1` [10G, [10]-gingerol]: the “% of ingested TU-100, Max” value in series [1] (β-glucuronidase treatment +) is 9.1%. Further, the “% of ingested TU-100, Median” value in series [1] (β-glucuronidase treatment +) is 4.3%; in series [1] (β-glucuronidase treatment −) it was “B.L.Q”.
On the same counts, the results for `CCCCCCCCC/C=C/C(=O)CCc1ccc(O)c(OC)c1` [10S, [10]-shogaol] are 3.5%, 0.8% and “B.L.Q”.
On to `C/C=C/C=C/C=C\CC/C=C/C=C/C(=O)NCC(C)C` [GS, γ-sanshool], for which, in series [1] (β-glucuronidase treatment −), the “% of ingested TU-100, Max” value turned out to be 68.1% and the “% of ingested TU-100, Median” value stood at 4.1%.
Turning to `C/C=C/C=C/C=C\CC/C=C/C(=O)NCC(C)(C)O` [HAS, hydroxy-α-sanshool], in series [1] (β-glucuronidase treatment −), the “% of ingested TU-100, Max” value came to 0.4% and the “% of ingested TU-100, Median” value is “B.L.Q”. The “Effect of β-glucuronidase treatment on blood concentrations” value (from here on “Effect … on blood concentrations”) in series [2] is reported as “no effect”. Moreover, in series [2] (setting [8]), the AUCall stood at 951 ± 264 ng·h/mL, the AUClast is 951 ± 264 ng·h/mL, the maximum concentration (Cmax) was found to be 778 ± 276 ng/mL and the Tmax is recorded as 0.283 ± 0.209 h. This compound also had a t1/2 in series [2] (setting [8]) of 3.01 ± 2.90 h. Further, the “Time for blood concentration to reach almost 0” value in series [2] (rat portal and peripheral blood) is at most 5 h. In series [4] (setting [9]), the “Level in luminal contents as % of the ingested amount” value (shortened to “Level in luminal contents as %”) is under 1% and the “Level in small intestinal luminal contents” value was “below 10 μg/site”.
As for `C/C=C/C=C/C=C/CC/C=C/C(=O)NCC(C)(C)O` [HBS, hydroxy-β-sanshool], the “% of ingested TU-100, Median” value in series [1] (β-glucuronidase treatment −) was “B.L.Q”. Besides, the “Effect … on blood concentrations” value in series [2] is recorded as “no effect”. Also, in series [4] (setting [9]), the “Level in luminal contents as %” value was under 1% and the “Level in small intestinal luminal contents” value is on record as “below 10 μg/site”.
As to `CC(C)=CCC[C@](C)(O[C@@H]1O[C@H](CO[C@@H]2O[C@H](CO)[C@@H](O)[C@H](O)[C@H]2O)[C@@H](O)[C@H](O)[C@H]1O)[C@H]1CC[C@]2(C)[C@@H]1[C@H](O)C[C@@H]1[C@@]3(C)CC[C@H](O[C@@H]4O[C@H](CO)[C@@H](O)[C@H](O)[C@H]4O[C@@H]4O[C@H](CO)[C@@H](O)[C@H](O)[C@H]4O)C(C)(C)[C@@H]3CC[C@]12C` [Rb1, ginsenoside Rb1], in series [1] (β-glucuronidase treatment −), the “% of ingested TU-100, Max” value was 77.5% and the “% of ingested TU-100, Median” value amounted to 59.1%. Moreover, in series [2] (male, Sprague Dawley, rat, plasma (peripheral and portal blood), oral, 0.3 g/kg), the Tmax was about 4 h. In series [2] (setting [10]), the AUC came out at 34.3 ± 12 ng·h/mL, the area under the curve AUC(0-t) is 34.3 ± 12 ng·h/mL, the Cmax was 2.12 ± 0.759 ng/mL and the time of peak concentration (Tmax) was 4.8 ± 1.79 h. In addition, the “Effect … on blood concentrations” value in series [2] is on record as “no effect”. In series [3] (setting [7]), the AUC is 28.7 ± 6.29 ng·h/mL, the area under the curve AUC(0-t) was determined as 28.7 ± 6.29 ng·h/mL, the maximum concentration (Cmax) worked out at 2.1 ± 1.13 ng/mL and the Tmax was 6 ± 2.31 h. Moreover, the “Effect of β-glucuronidase treatment on luminal amounts” value in series [4] was “did not have a significant effect”. In series [4] (setting [11]), the “Level in luminal contents as %” value was “around 10%”. In addition, in series [4] (setting [12]), the “Level in luminal contents as %” value is given as about 50%.
With `CC(C)=CCC[C@](C)(O[C@@H]1O[C@H](CO)[C@@H](O)[C@H](O)[C@H]1O)[C@H]1CC[C@]2(C)[C@@H]1[C@H](O)C[C@@H]1[C@@]3(C)CC[C@H](O)C(C)(C)[C@@H]3[C@@H](O[C@@H]3O[C@H](CO)[C@@H](O)[C@H](O)[C@H]3O)C[C@]12C` [Rg1, ginsenoside Rg1], in series [1] (β-glucuronidase treatment −), the “% of ingested TU-100, Max” value is given as 114.0% and the “% of ingested TU-100, Median” value is on record as 91.5%. Also, in series [2] (rat blood after oral TU-100), the Blood concentrations entry was “too low to obtain reliable data”. For the same compound, the “Effect of β-glucuronidase treatment on luminal amounts” value in series [4] was “did not have a significant effect”. The “Level in luminal contents as %” value in series [4] (setting [11]) is “around 10%”. For the same compound, the “Level in luminal contents as %” value in series [4] (setting [12]) was about 30%.

Broadly, the AUC is concentration integrated over time. A low value points to low exposure. In general, AUC(0-t) refers to the area under the concentration-time curve up to a stated or last time point. By Cmax is commonly meant the peak of the concentration-time curve. The term Tmax denotes the time from dosing to the highest level. By half-life is commonly meant how long it takes for the measured level to halve. Low readings indicate fast loss, high ones slow loss.
